For orientation: IC50 means the concentration that gives 50% inhibition.

From PubChem BioAssay AID588425 (Johns Hopkins Ion Channel Center, 2011) come the findings set out here.

Calls of active or inactive are those of the source.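 Rule for the calls: active = any inhibition of the KCNQ1 potassium channel at some tested dose, with a fitted dose response curve; inactive = no inhibition at any dose or no curve fitted.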

The assay addresses Potassium voltage-gated channel subfamily KQT member 1 (Homo sapiens) (UniProt P51787). Put plainly: human KCNQ1 blockade by KCNQ2 inhibitors – automated patch clamp, KCNQ1-CHO cells, selectivity assay for KCNQ2 inhibitor project, SAR follow-up (AID 588425). The following applies: for current change, negative = inhibition: at 30 µM (top of the series); for IC50: automated patch clamp current. In outline: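 Assay system: KCNQ1-expressing CHO cells; Medium: NaCl/HEPES external, KCl/K-gluconate internal solutions; Probe or stimulus: voltage stimulus from -70 mV holding, stepped to +40 mV; Timing: 2,000 ms depolarization per sweep; Signal: automated patch clamp, amphotericin B-perforated recording of potassium current; Read-out: percent current change relative to pre-compound current.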
(Patch clamp records ionic current or voltage across a cell membrane.)

Potassium voltage-gated channel subfamily KQT member 1 (Homo sapiens), sequence (P51787 whole entry, looked up): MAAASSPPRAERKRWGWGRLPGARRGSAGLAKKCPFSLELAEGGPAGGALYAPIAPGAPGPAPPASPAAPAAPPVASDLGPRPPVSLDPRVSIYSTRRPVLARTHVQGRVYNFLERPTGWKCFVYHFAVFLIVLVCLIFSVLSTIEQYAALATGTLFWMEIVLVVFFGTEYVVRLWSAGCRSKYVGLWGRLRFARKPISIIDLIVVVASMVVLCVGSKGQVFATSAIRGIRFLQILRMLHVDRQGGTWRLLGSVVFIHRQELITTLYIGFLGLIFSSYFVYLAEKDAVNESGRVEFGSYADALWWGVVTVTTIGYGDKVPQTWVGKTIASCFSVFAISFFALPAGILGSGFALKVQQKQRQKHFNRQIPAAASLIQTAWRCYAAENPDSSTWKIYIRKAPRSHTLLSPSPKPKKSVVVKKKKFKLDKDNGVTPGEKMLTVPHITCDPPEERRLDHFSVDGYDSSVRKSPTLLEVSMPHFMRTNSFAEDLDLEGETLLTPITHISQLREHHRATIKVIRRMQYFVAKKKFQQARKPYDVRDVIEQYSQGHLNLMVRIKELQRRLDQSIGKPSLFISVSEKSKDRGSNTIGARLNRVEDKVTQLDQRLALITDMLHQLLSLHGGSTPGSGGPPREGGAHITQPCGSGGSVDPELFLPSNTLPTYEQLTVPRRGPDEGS

For `CCC(C(=O)Nc1ccccc1-c1ccccc1)c1ccccc1` (stereo unspecified), the “current change, negative = inhibition” value was “inactive”. With `CCC(C(=O)Nc1ccccc1N1CCCC1)c1cccc(Cl)c1` (stereo unspecified), the IC50 is 11.2 µM. As to `CC[C@@H](C(=O)Nc1ccc(N2CCCC2)cc1)c1ccccc1`, the IC50 was 14.9 µM. On to `CCC(C(=O)Nc1ccccc1N1CCCC1)c1cccc(F)c1` (stereo unspecified), for which the IC50 is 17.7 µM. With `CCC(C(=O)Nc1ccccc1N1CCCC1)c1cccc(C(F)(F)F)c1` (stereo unspecified), the “current change, negative = inhibition” value was “inactive”. For the molecule `CCC(C(=O)Nc1ccccc1N1CCCC1)c1ccc(Cl)c(Cl)c1` (stereo unspecified), the half-inhibitory concentration (IC50) is 9.96 µM. With `O=C(Nc1ccccc1N1CCCC1)C1CCc2ccccc21` (stereo unspecified), the IC50 is 12.1 µM. Turning to `CCC(C(=O)Nc1ccccc1N1CCCC1)c1ccc(Cl)cc1` (stereo unspecified), the “current change, negative = inhibition” value is “inactive”. Consider `CC[C@H](C(=O)Nc1ccc(N2CCCC2)cc1)c1ccccc1`, for which the “current change, negative = inhibition” value was “inactive”. Regarding `CC(C(=O)Nc1ccccc1N1CCCC1)c1ccccc1` (stereo unspecified), the IC50 is 29 µM. For the molecule `CC[C@@H](C(=O)Nc1ccccc1N1CCCC1)c1ccccc1`, the IC50 is 8.67 µM. Turning to `CCC(C(=O)Nc1ccccc1N1CCCC1)c1ccccc1F` (stereo unspecified), the “current change, negative = inhibition” value was “inactive”. Take `CCC(C(=O)Nc1ccccc1N1CCCC1)c1ccccc1` (stereo unspecified): the IC50 is 19.5 µM.

Regarding `CCC(C(=O)Nc1ccccc1-n1cccc1)c1ccccc1` (stereo unspecified), the IC50 was 13.7 µM. Consider `CCC(C(=O)Nc1ccc(N2CCCC2)cc1)c1ccccc1` (stereo unspecified), for which the IC50 was 29 µM.

For the molecule `CCC(C(=O)Nc1ccccc1N1CCCC1)c1ccc(F)c(F)c1` (stereo unspecified), the IC50 was 2.58 µM. As for `CC[C@H](C(=O)Nc1ccccc1N1CCCC1)c1ccccc1`, the IC50 was 2.92 µM. Same read-out and setting: as for `CCC(C(=O)Nc1ccccc1N1CCCC1)c1cccc(OC)c1` (stereo unspecified), the figure is 22.1 µM. Turning to `C[C@H](C(=O)Nc1ccccc1N1CCCC1)c1ccccc1`, the “current change, negative = inhibition” value is “inactive”.

Consider `CCC(C(=O)Nc1ccccc1N1CCCC1)c1cccc(C)c1` (stereo unspecified), for which the “current change, negative = inhibition” value is “inactive”. `CCC(C(=O)Nc1ccccc1N1CCCC1)c1ccc(F)cc1` (stereo unspecified): the IC50 was 6.8 µM.
